MT1-MMP act inh: MT1-MMP (human) activation inhibition | P50281 | HT1080 RFP-PRO-GFP cells, GFP/RFP ratio fluorescence, overnight; percent of plate control window, DMSO zero | GFP/RFP ratio change, % at 20 µM | 360,000 compounds, 0.061% hits | AID 651647;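 active = GFP/RFP ratio change of at least 30% with cell ATP level not reduced by more than half and red fluorescence within 50% of control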
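Assay system: HT1080 RFP-PRO-GFP cells | Dosing: 20 µM single dose, 1% DMSO | Incubation: Cells overnight before dosing, compound overnight, 37 °C, 5% CO2 | Evaluation: GFP/RFP fluorescence ratio | Control set: DMSO-only wells and HT1080 RFP-L50D-GFP cell wells as references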
GRIN3A LBD mod: modulators (binders) of human NR3A ligand-binding domain. NR3A LBD differential scanning fluorimetry, Tm shift; 0% = protein alone, 100% = glycine-bound protein. Tm shift relative to glycine control, % at 25 µM. 340,000 compounds, 2.5% hits;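 active = melting temperature shift of at least 10% of the positive control shift, at one fixed dose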
ADAM17 inh: inhibits human ADAM17; P78536; recombinant ADAM17, EDANS/DABCYL FRET peptide cleavage; inhibition, % at 6.95 µM; 370,000 compounds, 0.83% hits;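 active = inhibition above the mean of compounds lying between control limits plus 3 SD, set per campaign, cut at about 8.5% in these data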
Target sequence (P78536 215-824 limits assumed): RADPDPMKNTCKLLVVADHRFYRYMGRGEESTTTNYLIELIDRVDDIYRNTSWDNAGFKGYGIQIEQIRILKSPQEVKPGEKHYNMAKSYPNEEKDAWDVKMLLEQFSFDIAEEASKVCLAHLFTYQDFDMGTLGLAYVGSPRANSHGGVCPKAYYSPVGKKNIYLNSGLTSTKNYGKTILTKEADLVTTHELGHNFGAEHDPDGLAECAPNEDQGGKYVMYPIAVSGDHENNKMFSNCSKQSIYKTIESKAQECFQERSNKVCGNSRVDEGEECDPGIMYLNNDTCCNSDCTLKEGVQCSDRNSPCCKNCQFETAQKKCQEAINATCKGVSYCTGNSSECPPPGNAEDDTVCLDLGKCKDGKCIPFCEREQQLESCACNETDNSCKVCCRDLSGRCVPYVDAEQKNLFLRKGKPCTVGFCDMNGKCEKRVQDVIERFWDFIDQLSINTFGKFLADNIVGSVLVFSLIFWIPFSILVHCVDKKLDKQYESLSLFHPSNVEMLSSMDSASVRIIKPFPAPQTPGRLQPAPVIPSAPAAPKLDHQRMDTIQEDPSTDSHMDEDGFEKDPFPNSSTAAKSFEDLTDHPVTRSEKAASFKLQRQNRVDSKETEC
SKN-1 inh: inhibitors of C. elegans SKN-1. 360,000 compounds, 0.49% hits. inhibition, % at 21.8 µM. AID 624304. C. elegans VP596 Pgst-4::GFP/RFP ratio, acrylamide-induced, 24 h;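 active = interference check ratio from 0.5 to 1.5 plus GFP to RFP signal ratio inhibition reaching or exceeding a fixed threshold, cut at about 30% in these data, passing the limit was not always enough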
MPTP inh: inhibitors of mitochondrial permeability transition pore. isolated mouse mitochondria, Ca2+ swelling absorbance, 30 min. inhibition, % at 10 µM. 360,000 compounds, 1.4% hits. AID 602449;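 active = inhibition of 50% or more, scaled per plate between neutral and stimulator controls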
ADAM10 inh: inhibitors of human ADAM10. O14672. 370,000 compounds, 0.62% hits. recombinant ADAM10, EDANS/DABCYL FRET peptide cleavage, 3 h. inhibition, % at 7 µM;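 active = inhibition above a per-campaign cutoff equal to the mean of compounds falling between control-based bounds plus 3 SD, cut at about 20% in these data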
ADAM10 counter: inhibits human ADAM10 in ADAM17 exosite counter-screen. AID 743256. inhibition, % at 6.95 µM. recombinant ADAM10, EDANS/DABCYL FRET peptide cleavage, 3 h. 2,900 compounds, 47% hits. shares compounds with ADAM17 inh;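 active = mean inhibition over the triplicate runs exceeds the activity threshold set in the earlier primary screen, cut at about 20% in these data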
ADAM17 confirm: confirmation of inhibitors of human ADAM17; recombinant ADAM17, EDANS/DABCYL QFRET peptide cleavage; shares compounds with ADAM17 inh; inhibition, % at 6.95 µM; AID 743257; 2,900 compounds, 65% hits;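 active = mean inhibition across replicates above the hit cutoff set in the primary screen, cut at about 8.5% in these data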
Each line names hits and unclear results; the compound was inactive in the other large screens (follow-up assays come after a bar, where shown); ! = repeats disagree. Only some compounds are listed: those with a hit (about 4.7% of all), similar ones and a draw of the others.

O=C(Nc1ccccc1N1CCOCC1)c1cc(F)cc(F)c1	none
COc1ccc(-c2cc(-c3cc(OC)ccc3O)[nH]n2)cc1	none
O=C(COc1ccccc1Cl)Nc1nc(-c2cccs2)cs1	none
COC(=O)C1CCN(C(=O)Nc2ccccc2)CC1	none
COc1ccc(NC(=O)c2cccc(N3C(=O)C4C5CCC(C5)C4C3=O)c2)cc1 (configuration not stated)	ADAM17 inh 11.0 | ADAM10 counter inactive | ADAM17 confirm inactive
CN(Cc1ccccc1)S(=O)(=O)c1ccc(NC(=O)C2CCCO2)cc1 (configuration not stated)	ADAM17 inh 8.9 | ADAM10 counter inactive | ADAM17 confirm inactive
COc1ccc(CCN(C)C(=O)CCNS(=O)(=O)c2ccccc2C(F)(F)F)cc1OC	none
OC1(c2ccccc2)CC(c2ccccc2)c2ccccc2O1 (configuration not stated)	ADAM17 inh 9.2 | ADAM10 counter 30.4 | ADAM17 confirm 15.8
Cc1ccc(S(=O)(=O)N2[C@@H](c3cccc(Cl)c3)C(C(=O)O)=CC[C@H]2c2ccc(C(C)C)cc2)cc1	ADAM17 inh 9.0 | ADAM10 counter 26 | ADAM17 confirm 14
COc1ccc(C)cc1N(C(=O)c1ccccc1)c1nc2ccccc2s1	ADAM17 inh 9.9 | ADAM10 counter 26 | ADAM17 confirm 18
COc1ccc(CCNC(=O)C(=O)NCCC2CCCCN2S(=O)(=O)c2cccs2)cc1 (configuration not stated)	none
NC(=O)C1CCN(c2nc3c(S(=O)(=O)c4ccccc4)nnn3c3ccccc23)CC1	ADAM17 inh 12.8 | ADAM10 counter inactive | ADAM17 confirm inactive
COC(=O)c1sccc1NC(=O)Nc1ccccc1F	none
COC(=O)[C@]1(C)CCC[C@@]2(C)C3CC[C@]4(OC(C)=O)C[C@@]3(CCC21)CC4=O (some centres not stated)	none
O=C(COC(=O)c1ccc(Br)cc1)NCCC1=CCCCC1	none
COc1cccc(NC(=O)Cc2csc(NC(=O)Nc3ccccc3OC)n2)c1	GRIN3A LBD mod 29, ADAM17 inh 10 | ADAM10 counter 35 | ADAM17 confirm 18
COc1ccc(C(C)(O)c2nc(-c3ccc4ccccc4c3)cs2)cc1 (configuration not stated)	ADAM17 inh 8.8 (no result: GRIN3A LBD mod) | ADAM10 counter inactive | ADAM17 confirm inactive
O=C(O)/C=C/C(=O)Nc1ccc(Oc2ccccc2)cc1	none
Cc1ccc(-c2csc(Cc3nc(-c4cc5ccccc5oc4=O)cs3)n2)cc1	none
O=C(/C=C/c1ccccc1O)c1ccc(Cl)cc1	ADAM17 inh 10.0 | ADAM10 counter inactive | ADAM17 confirm 9.4
COC(=O)c1ccc2[nH]c(C3(O)CCCCC3)c(C)c2c1	ADAM17 inh 10.7 | ADAM10 counter inactive | ADAM17 confirm inactive
CN1/C(=C\C(=O)CSc2cccc[n+]2[O-])C(C)(C)c2ccccc21	none
C[C@H](CO)N1C[C@H](C)[C@@H](CN(C)S(=O)(=O)c2ccccc2)Oc2c(NC(=O)c3ccncc3)cccc2C1=O	ADAM17 inh 11 | ADAM10 counter inactive | ADAM17 confirm inactive
O=C(O)c1ccccc1C(=O)Nc1cc(C(F)(F)F)ccc1N1CCCC1	ADAM17 inh 10 | ADAM10 counter inactive | ADAM17 confirm inactive
CCOc1ccc(S(=O)(=O)N2CCN(CC)CC2)cc1NC(=O)c1ccccc1F	none

Screens: PubChem, several laboratories
